Assay results: ChEMBL document CHEMBL4177541, “Identification of Pyridinium with Three Indole Moieties as an Antimicrobial Agent” (J Nat Prod, 2017)
Values after ≈ are worked out from the molar mass of the structure shown.

Key:
Escherichia coli = assay: Antimicrobial activity against Escherichia coli W3110 incubated for 20 hrs by CLSI protocol based method; format: functional; conditions: W3110, 20 h
Bacillus cereus = assay: Antimicrobial activity against Bacillus cereus incubated for 20 hrs by CLSI protocol based method; format: functional
Staphylococcus aureus = assay: Antimicrobial activity against methicillin-sensitive Staphylococcus aureus incubated for 20 hrs by CLSI protocol based method; format: functional
Candida albicans = assay: Antimicrobial activity against Candida albicans incubated for 24 hrs by CLSI protocol based method; format: functional
P388 = assay: Cytotoxicity against mouse P388 cells assessed as reduction in cell viability by MTT assay; format: functional, cell-based
Summary of the method: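 P388 murine leukemia cells were maintained in DMEM with 10% FBS and penicillin-streptomycin. After compound exposure, MTT (15 μL of a 5.0 mg/mL solution) was added for 3 h. The supernatant was removed and formazan dissolved in DMSO. IC50 was derived.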

| Compound | MIC (Escherichia coli) | MIC (Bacillus cereus) | MIC (Staphylococcus aureus) | MIC (Candida albicans) | IC50 (P388) |
| --- | --- | --- | --- | --- | --- |
| CC1(C)S[C@@H]2[C@H](NC(=O)[C@H](N)c3ccccc3)C(=O)N2[C@H]1C(=O)O [AMPICILLIN] | 4 µg/mL (≈ 11.4 µM) | 0.063 µg/mL (≈ 0.18 µM) | 0.5 µg/mL (≈ 1.43 µM) | 100 µg/mL (≈ 286 µM) | – |
| Brc1cc(Br)c[n+](CCc2c[nH]c3ccccc23)c1.[Br-] | > 100 µg/mL | > 100 µg/mL | > 100 µg/mL | 100 µg/mL | 76 µM |
| [Br-].c1ccc2c(CC[n+]3cc(-c4c[nH]c5ccccc45)cc(-c4c[nH]c5ccccc45)c3)c[nH]c2c1 | > 100 µg/mL | 0.78 µg/mL | 1.56 µg/mL | 12.5 µg/mL | 1 µM |
| [Br-].c1ccc2c(CC[n+]3cccc(-c4c[nH]c5ccccc45)c3)c[nH]c2c1 | > 100 µg/mL | 25 µg/mL | 50 µg/mL | 100 µg/mL | 50 µM |
| [Br-].c1cc[n+](CCc2c[nH]c3ccccc23)cc1 | > 100 µg/mL | > 100 µg/mL | > 100 µg/mL | 100 µg/mL | 53 µM |
